Results: ChEMBL document CHEMBL3758077, “Discovery of New Acid Ceramidase-Targeted Acyclic 5-Alkynyl and 5-Heteroaryl Uracil Nucleosides” (ACS Med Chem Lett, 2015)
Calls of active or inactive are those of the source. The rule behind the calls is not given here.

How the values were obtained:
HeLa = assay: Antiproliferative activity against human HeLa cells after 72 hrs by MTT assay; format: functional, cell-based
How it was run: (§1)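 Cells grown in vitro with test agent; growth inhibition read by MTT assay; IC50 taken as concentration inhibiting tumor cell proliferation by 50%.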

MCF7 [1] = assay: Antiproliferative activity against human MCF7 cells after 72 hrs by MTT assay; format: functional, cell-based; conditions: MCF7, 72 h; how it was run: as §1
[2] = Antiproliferative activity against human SW620 cells after 72 hrs by MTT assay; format: functional, cell-based; conditions: SW-620, 72 h; how it was run: as §1
BJ = assay: Antiproliferative activity against human BJ cells after 72 hrs by MTT assay; format: cell-based; how it was run: as §1
MCF7 [3] = assay: Effect on SK1 expression in human MCF7 cells at IC50 after 24 hrs by western blot analysis; format: functional, cell-based
MCF7 [4] = assay: Downregulation of ASAH1 expression in human MCF7 cells at IC50 after 24 hrs by western blot analysis; format: functional, cell-based
MCF7 [5] = assay: Induction of apoptosis in human MCF7 cells assessed as late apoptotic cells at IC50 after 48 hrs by annexinV/propidium iodide staining based fluorescence analysis (reference value: 27.7 %); format: functional
MCF7 [6] = assay: Induction of apoptosis in human MCF7 cells assessed as early apoptotic cells at IC50 after 48 hrs by annexinV/propidium iodide staining based fluorescence analysis (reference value: 36.1 %); format: functional
MCF7 [7] = assay: Induction of apoptosis in human MCF7 cells assessed as late apoptotic cells at IC50 after 24 hrs by annexinV/propidium iodide staining based fluorescence analysis (reference value: 7.5 %); format: functional
MCF7 [8] = assay: Induction of apoptosis in human MCF7 cells assessed as necrotic cells at IC50 after 48 hrs by annexinV/propidium iodide staining based fluorescence analysis (reference value: 25.4 %); format: functional
MCF7 [9] = assay: Induction of apoptosis in human MCF7 cells assessed as early apoptotic cells at IC50 after 24 hrs by annexinV/propidium iodide staining based fluorescence analysis (reference value: 8.7 %); format: functional
MCF7 [10] = assay: Induction of apoptosis in human MCF7 cells assessed as necrotic cells at IC50 after 24 hrs by annexinV/propidium iodide staining based fluorescence analysis (reference value: 9.4 %); format: functional
[11] = biological target: T1, 17-beta-hydroxysteroid dehydrogenase type 1 (Homo sapiens) (UniProt P14061); assay: Inhibition of 17beta-HSD1 in human MCF7 cells at IC50 after 24 hrs by ELISA; format: cell-based
T1 sequence (whole entry): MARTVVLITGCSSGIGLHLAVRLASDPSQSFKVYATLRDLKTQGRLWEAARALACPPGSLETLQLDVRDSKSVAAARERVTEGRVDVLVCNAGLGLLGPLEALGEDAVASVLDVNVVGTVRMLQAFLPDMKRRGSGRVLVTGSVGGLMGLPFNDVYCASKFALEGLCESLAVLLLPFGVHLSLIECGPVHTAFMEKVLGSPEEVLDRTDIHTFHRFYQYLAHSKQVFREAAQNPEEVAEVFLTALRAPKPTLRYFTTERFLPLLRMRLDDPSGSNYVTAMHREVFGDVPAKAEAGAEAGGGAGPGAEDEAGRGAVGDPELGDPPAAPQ

[12] = biological target: T1, 17-beta-hydroxysteroid dehydrogenase type 1 (Homo sapiens); assay: Inhibition of 17beta-HSD1 in human MCF7 cells at 5XIC50 after 24 hrs by ELISA; format: cell-based

| SMILES | IC50 (HeLa) | IC50 (MCF7 [1]) | IC50 [2] | IC50 (BJ) | Activity (MCF7 [3]) | inhibition (MCF7 [4]) | Activity (MCF7 [5]) | Activity (MCF7 [6]) | Activity (MCF7 [7]) | Activity (MCF7 [8]) | Activity (MCF7 [9]) | Activity (MCF7 [10]) | inhibition [11] | inhibition [12] |
| --- | --- | --- | --- | --- | --- | --- | --- | --- | --- | --- | --- | --- | --- | --- |
| O=c1[nH]c(=O)n(CCC(CO)CO)cc1C#CCCCCl | > 100 µM | 35.2 µM | > 100 µM |  |  |  |  |  |  |  |  |  |  |  |
| CCCCCC#Cc1cn(CCC(CO)CO)c(=O)[nH]c1=O | 76.3 µM | 37.8 µM | > 100 µM |  |  |  |  |  |  |  |  |  |  |  |
| O=c1[nH]c(=O)n(CCC(CO)CO)cc1C#Cc1cc(F)cc(F)c1 | 31.2 µM | 63.1 µM | > 100 µM | > 100 µM |  |  |  |  |  |  |  |  |  |  |
| CCCCCc1ccc(C#Cc2cn(CCC(CO)CO)c(=O)[nH]c2=O)cc1 | 48.2 µM | 26.8 µM | > 100 µM |  |  |  |  |  |  |  |  |  |  |  |
| CC(=O)OCC(CCn1cc(C#CC(C)(C)C)c(=O)n(C(=O)c2ccccc2)c1=O)COC(C)=O | 71.5 µM | 67.1 µM | > 100 µM | 36.9 µM |  |  |  |  |  |  |  |  |  |  |
| O=c1[nH]c(=O)n(CCC(CO)CO)cc1C#CC1CC1 | > 100 µM | > 100 µM | > 100 µM |  |  |  |  |  |  |  |  |  |  |  |
| CCCCCC#Cc1cn(CCC(COC(C)=O)COC(C)=O)c(=O)n(C(=O)c2ccccc2)c1=O | 53.7 µM | 62.2 µM | 40.7 µM |  |  |  |  |  |  |  |  |  |  |  |
| O=c1[nH]cc(F)c(=O)[nH]1 [FLUOROURACIL] | > 100 µM | 0.09 µM | 0.79 µM |  |  |  |  |  |  |  |  |  |  |  |
| CC(=O)OCC(CCn1cc(C#CC2CC2)c(=O)n(C(=O)c2ccccc2)c1=O)COC(C)=O | > 100 µM | 0.1 µM | > 100 µM | 0.3 µM | inactive | Active | 24.4% | 20.9% | 36.6% | 31.6% | 10.9% | 34.1% |  |  |
| O=c1[nH]c(=O)n(CCC(CO)CO)cc1-c1cccs1 | 7.8 µM | 6 µM | > 100 µM |  | inactive | inactive | 22.9% | 54.9% | 33.6% | 13.1% | 32.8% | 26.2% | Active | Active |
| O=c1[nH]c(=O)n(CCC(CO)CO)cc1C#CCc1ccccc1 | 63.8 µM | > 100 µM | 72.4 µM | > 100 µM |  |  |  |  |  |  |  |  |  |  |
| CC(=O)OCC(CCn1cc(C#CCCCCl)c(=O)n(C(=O)c2ccccc2)c1=O)COC(C)=O | 52.8 µM | 21 µM | > 100 µM |  |  |  |  |  |  |  |  |  |  |  |
| CC(C)(C)C#Cc1cn(CCC(CO)CO)c(=O)[nH]c1=O | > 100 µM | 95.9 µM | > 100 µM | 58.2 µM |  |  |  |  |  |  |  |  |  |  |
| O=c1[nH]c(=O)n(CCC(CO)CO)cc1-c1ccco1 | > 100 µM | < 0.01 µM | > 100 µM | 0.5 µM | inactive | inactive | 18% | 39.3% | 19.7% | 28.7% | 20.4% | 34% | inactive | inactive |
| CCCCCCCCC#Cc1cn(CCC(COC(C)=O)COC(C)=O)c(=O)n(C(=O)c2ccccc2)c1=O | 32.4 µM | 28.9 µM | 65.8 µM | > 100 µM |  |  |  |  |  |  |  |  |  |  |
| CCCCCCCCC#Cc1cn(CCC(CO)CO)c(=O)[nH]c1=O | 58.9 µM | 40.3 µM | > 100 µM |  |  |  |  |  |  |  |  |  |  |  |
| CCCCCc1ccc(C#Cc2cn(CCC(COC(C)=O)COC(C)=O)c(=O)n(C(=O)c3ccccc3)c2=O)cc1 | 79.1 µM | 0.1 µM | > 100 µM | 17.6 µM | inactive | Active | 24.1% | 28.2% | 28.3% | 37.9% | 41.7% | 34.6% |  |  |
| CC(=O)OCC(CCn1cc(C#CCc2ccccc2)c(=O)n(C(=O)c2ccccc2)c1=O)COC(C)=O | 29.9 µM | 26.8 µM | 36.4 µM |  |  |  |  |  |  |  |  |  |  |  |
| O=c1[nH]c(=O)n(CCC(CO)CO)cc1C#Cc1ccc(Br)cc1 | 67.7 µM | 46 µM | > 100 µM | > 100 µM |  |  |  |  |  |  |  |  |  |  |
| CC(=O)OCC(CCn1cc(C#Cc2ccc(Br)cc2)c(=O)n(C(=O)c2ccccc2)c1=O)COC(C)=O | 47.2 µM | 28.9 µM | > 100 µM | 37.6 µM |  |  |  |  |  |  |  |  |  |  |
| CC(=O)OCC(CCn1cc(C#Cc2cc(F)cc(F)c2)c(=O)n(C(=O)c2ccccc2)c1=O)COC(C)=O | 64.5 µM | 28.9 µM | > 100 µM | 46.6 µM |  |  |  |  |  |  |  |  |  |  |
